These results are taken from publication PMC3240686 (Journal of medicinal chemistry, 2011).

The subject of data set [1] is carrageenan-induced thermal hyperalgesia. Description: Carrageenan-induced thermal hyperalgesia. The class given is in vivo. The following applies: rats; for antihyperalgesic effect and its duration: oral 100 mg/kg, n=2, time post-carrageenan; for activity at inhibiting hyperalgesia: carrageenan model; for block of development of carrageenan-induced hyperalgesia, i.p.: i.p. injection 10 mg/kg; for block of development of carrageenan-induced hyperalgesia, i.p. / block of carrageenan-induced hyperalgesia, oral: 30 min before carrageenan, n=3. In a few lines: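 Under light CO2 (80%)/O2 (20%) anaesthesia, rats received subplantar 1% carrageenan in saline (vehicle: saline) into the right hindpaw. For prophylactic dosing, drug or vehicle was given by gavage or i.p. 30 min before carrageenan. Heat hyperalgesia was measured by the Hargreaves plantar test, with an infrared stimulus from below and a 20 s cut-off. The read-out was change in paw-withdrawal latency (s).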

A short description of data set [2]: Relative lipophilicity by reversed phase HPLC retention factors. The note with it: relative to parent compound 7, isocratic conditions. The data set is classed as physicochemical.
Data set [3] concerns mechano-allodynia after CCI of the sciatic nerve. Description: Chronic constriction injury. The class given is in vivo. The following applies: mice.
Data set [4] is described as follows: Observed acute toxicity in the carrageenan hyperalgesia studies. The class given is in vivo, rats.
The conditions of data set [5]: octanol-water, slow stir method.
A short description of data set [6]: Cyclic voltammetry in CH2Cl2. The class given is physicochemical.
Where [7] appears, read: dose 300 mg/kg, 2 h time point, n=6.

As for `CC(C)Cc1ccc(C(C)C(=O)O)cc1` (centres unmarked) [ibuprofen, reference compound], the “% inhibition of hyperalgesia” value in data set [1] (setting [7]) was found to be 99±5%.

As for `CC(=O)Nc1ccc(O)cc1` [acetaminophen, reference compound], the “% inhibition of hyperalgesia” value in data set [1] (setting [7]) came to 20±4%.

In the case of `CC(=O)Oc1ccccc1C(=O)O` [aspirin, reference compound], in data set [1] (setting [7]), the “% inhibition of hyperalgesia” value is given as 50±6%.

“Mn(III)-5,15-bis(4-isobutyryloxymethyl)phenyl-TCHP [Compound 16c]”: the “antihyperalgesic effect and its duration” value in data set [1] was “potent anti-hyperalgesic action out to the 5 hour time point”. For the same compound, the “relative lipophilicity by RPHPLC retention factor” value (from here on “relative lipophilicity”) in data set [2] is “progressively more lipophilic”.

Regarding “Mn(III)-5, 10, 15, 25-tetrakis-phenyl-TCHP Chloride [Compound 12]”, in data set [1], the “activity at inhibiting hyperalgesia” value was “active at inhibiting hyperalgesia”.

Regarding “Mn(III)-5,15-bis(4-propionyloxymethyl)phenyl-TCHP [Compound 16b]”, the “antihyperalgesic effect and its duration” value in data set [1] is given as “strong antihyperalgesic effect out to 3 hours with a decline in this effect occurring in the 4–5 hour time period”. Further, the “relative lipophilicity” value in data set [2] is reported as “progressively more lipophilic”.

As to “Mn(III)-5,15-bis(4-acetoxymethyl)phenyl-TCHP [Compound 16a]”, the “antihyperalgesic effect and its duration” value in data set [1] is recorded as “strong antihyperalgesic effect out to 2 hours post-carrageenan but the effect was lost at 3 hours”. Besides, the “relative lipophilicity” value in data set [2] is listed as “progressively more lipophilic”.

For “Mn(III)-5,15-bis(4-hydroxymethyl)phenyl-TCHP [Compound 15]”, the “antihyperalgesic effect and its duration” value in data set [1] is reported as “excellent potency out to the 5 hour time point”. Besides, the “relative lipophilicity” value in data set [2] is given as “substantially less lipophilic than parent compound 7”.

Turning to Mn(III)-TCHP Chloride [Compound 7], in data set [1] (100 mg/kg oral gavage at 3 h post carrageenan, 4 hour time point), the “reversal of established hyperalgesia: pain at 1 h after dosing” value was “pain was substantially reduced”. Besides, in data set [1], the “block of development of carrageenan-induced hyperalgesia, i.p.” value was “blocked the development of carrageenan-induced hyperalgesia”. Moreover, the “block of carrageenan-induced hyperalgesia, oral” value in data set [1] (oral gavage 100 mg/kg) is reported as “able to block hyperalgesia when given orally”. Also, the “% inhibition of hyperalgesia” value in data set [1] (oral gavage 100 mg/kg, for 2 h) is reported as around 100%. Also, in data set [1] (oral gavage 100 mg/kg, out to 5 h), the “inhibitory effect at late time” value is reported as “substantial inhibitory effect maintained out to 5 h”. Further, the “effect on withdrawal responses of contralateral paws” value in data set [3] (oral 10–100 mg/kg) is on record as “no effect”. Besides, the “reversal of neuropathic pain (mechano-allodynia)” value in data set [3] (oral 10–100 mg/kg at time of peak mechano-allodynia, n=4) was “rapid, dose-dependent and near-to-maximal reversal of neuropathic pain within 1h post-dosing”. Further, the “95% CI of ED50” value in data set [3] (oral, at time of peak reversal, n=4) was in the range of 15.64 to 51.67 mg/kg/day. The “ED50, reversal of mechano-allodynia” value in data set [3] (oral, day 7 after CCI, at time of peak reversal, n=4) came to 28 mg/kg. For the same compound, in data set [4] (doses at least 6–8 fold higher than the one needed to block hyperalgesia), the acute toxicity entry is listed as “no observable acute toxicities”. Also, the LogP (commonly the decadic logarithm of the partition coefficient of the neutral form, usually between octanol and water) in data set [5] came out at 3.77.

“Mn(III)-5,15-di-phenyl-TCHP Chloride [Compound 10]”: the “reversible (presumably porphyrin-based) oxidation potential” value in data set [6] (cyclic voltammetry in CH2Cl2) is on record as 0.89 V. vs. ferrocene. Also, in data set [6] (cyclic voltammetry in CH2Cl2, chemically reversible), the “Mn(II/III) couple” value is −0.79 V vs. ferrocene. Besides, the “activity at inhibiting hyperalgesia” value in data set [1] is “active at inhibiting hyperalgesia”.

Regarding `CC[n+]1ccccc1-c1c2nc(c(-c3cccc[n+]3CC)c3ccc([n-]3)c(-c3cccc[n+]3CC)c3nc(c(-c4cccc[n+]4CC)c4ccc1[n-]4)C=C3)C=C2.[Mn+3]` [Mn(III)-TE-2-PyP^5+, Mn(III) meso-tetrakis[(N-ethyl)pyridinium-2-yl]porphyrin (5+), reference compound], in data set [1], the “block of development of carrageenan-induced hyperalgesia, i.p.” value is given as “blocked the development of carrageenan-induced hyperalgesia”. Further, the “block of carrageenan-induced hyperalgesia, oral” value in data set [1] (oral gavage 100 mg/kg) is “only 7 is able to block hyperalgesia when given orally”. In addition, the mortality (in general, the percentage killed) in data set [4] (i.p., 3 fold higher dose than the one required to block hyperalgesia) is recorded as 100%.
